Test results: paper PMC10373183 (ACS Omega, 2023)
“Also recorded” adds a separate entry of the source.

Key:
U937 cells = assay: CellTiter-Glo Luminescent cell viability assay; type: cell-based, human; settings: for inhibition at 25 µM / inhibition at 50 µM / inhibition at 100 µM / inhibition at 200 µM / GI50: Homo sapiens; for inhibition at 25 µM / inhibition at 50 µM / inhibition at 100 µM / inhibition at 200 µM: U-937, 72 h, read-out: percent inhibition at various concentrations of compounds (CellTiter-Glo, antiproliferative); for GI50: U-937, read-out: antiproliferative (U937) GI50; for antiproliferative activity (in words) / percent inhibition at various concentrations of compounds (CellTiter-Glo, antiproliferative): U937 cells; for antiproliferative activity (in words): CellTiter-Glo, four concentrations; for percent inhibition at various concentrations of compounds (CellTiter-Glo, antiproliferative): 72 h, Mitomycin C = 100%, DMSO = 0%
How it was run: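 U937 cells incubated 72 h with test compound at four concentrations; CellTiter-Glo reagent added at equal volume, shaken 2 min to lyse, then held 10 min at room temperature before luminescence read. Viability = RLU test × 100/RLU control, converted to percent inhibition. GI50 fitted from percent inhibition. Mitomycin C positive control; DMSO diluent as negative control.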

[1] = LDH release cytotoxicity assay; type: cell-based; settings: human, U937 cells
How it was run: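 U937 cells plated and exposed to test compound at several concentrations for 4 h at 37 °C, with Triton X-100 as positive cytotoxicity control. Plates spun 1000 RPM for 5 min. Supernatants mixed with LDH detection reagent for 10 min in the dark at room temperature, then read at OD 490 nm. LC50 fitted from percent activity.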

| Molecule | inhibition at 25 µM (U937 cells) [%] | inhibition at 50 µM (U937 cells) [%] | inhibition at 100 µM (U937 cells) [%] | inhibition at 200 µM (U937 cells) [%] | GI50 (U937 cells) [µM] | inhibition at 4 h, 12.5 µM [1] [%] | inhibition at 4 h, 25 µM [1] [%] | inhibition at 4 h, 50 µM [1] [%] | inhibition at 4 h, 100 µM [1] [%] | antiproliferative activity (in words) (U937 cells) | percent inhibition at various concentrations of compounds (CellTiter-Glo, antiproliferative) (U937 cells; 25 μM compound) | percent inhibition at various concentrations of compounds (CellTiter-Glo, antiproliferative) (U937 cells; 50 μM compound) | percent inhibition at various concentrations of compounds (CellTiter-Glo, antiproliferative) (U937 cells; 100 μM compound) | percent inhibition at various concentrations of compounds (CellTiter-Glo, antiproliferative) (U937 cells; 200 μM compound) |
| --- | --- | --- | --- | --- | --- | --- | --- | --- | --- | --- | --- | --- | --- | --- |
| Cc1nn(C)c(C)c1S(=O)(=O)NCCc1ccc(Cl)cc1 [MR-S1-6, N-(4-Chlorophenethyl)-1,3,5-trimethyl-1H-pyrazole-4-sulfonamide] | 40.5 | 17.9 | 28.4 | 44.2 | > 200 | 3.3 | -1.3 | -2 | -1.6 |  |  |  |  |  |
| Cc1nn(C)c(C)c1S(=O)(=O)NCCC1=CCCCC1 [MR-S1-2, N-(2-(Cyclohex-1-en-1-yl)ethyl)-1,3,5-trimethyl-1H-pyrazole-4-sulfonamide] | 24.8 | 29.3 | 42.2 | 58 | > 200 | -1.3 | -3.6 | -3.1 | -5.3 |  |  |  |  |  |
| Cc1nn(C)c(C)c1S(=O)(=O)N[C@H](C)c1cccc2ccccc12 [MR-S1-15, (R)-1,3,5-Trimethyl-N-(1-(naphthalen-1-yl)ethyl)-1H-pyrazole-4-sulfonamide] | 19.5 | 65.1 | 88.5 | 101 | 3 | 0 | -1.3 | -1.8 | -2.7 | good antiproliferative activity; also recorded: most potent |  |  |  |  |
| N-(3,4-Bis(methoxy-d3)phenethyl-d6)-3,5-dimethyl-1H-pyrazole-4-sulfonamide [MR-S1-10] |  |  |  |  |  |  |  |  |  | less anti-proliferative activity | –8.1% | –37.5% | –39.0% | –14.5% |
| Cc1n[nH]c(C)c1S(=O)(=O)NCCc1c[nH]c2ccccc12 [MR-S1-16, N-(2-(1H-Indol-3-yl)ethyl)-3,5-dimethyl-1H-pyrazole-4-sulfonamide] | 14.5 | 24.1 | 22.5 | 55.9 | > 200 | 3.8 | -0.9 | -1.6 | -1.8 |  |  |  |  |  |
| Cc1n[nH]c(C)c1S(=O)(=O)NCCc1ccc(Cl)cc1 [MR-S1-5, N-(4-Chlorophenethyl)-3,5-dimethyl-1H-pyrazole-4-sulfonamide] | 48.3 | 44.2 | 61.5 | 78.7 | 16 | -1.8 | -2.2 | -0.2 | -2.7 | moderate anti-proliferative activity |  |  |  |  |
| COc1ccc(CCNS(=O)(=O)c2c(C)n[nH]c2C)cc1OC [MR-S1-9, N-(3,4-Dimethoxyphenethyl)-3,5-dimethyl-1H-pyrazole-4-sulfonamide] | -0.5 | -26.2 | -21.2 | 2 | > 200 | -2.7 | 2.7 | 2.4 | -2.4 | impotent; also recorded: less anti-proliferative activity |  |  |  |  |
| Cc1nn(C)c(C)c1S(=O)(=O)NCCc1c[nH]c2ccccc12 [MR-S1-17, N-(2-(1H-Indol-3-yl)ethyl)-1,3,5-trimethyl-1H-pyrazole-4-sulfonamide] | 18.6 | 12.9 | 32.2 | 12.9 | > 200 | -0.9 | -2 | -2 | -1.6 | impotent; also recorded: less anti-proliferative activity |  |  |  |  |
| Cc1n[nH]c(C)c1S(=O)(=O)NCCc1cccc(Cl)c1 [MR-S1-7, N-(3-Chlorophenethyl)-3,5-dimethyl-1H-pyrazole-4-sulfonamide] | 14.5 | 13.4 | 24.2 | 51.6 | > 200 | -2 | -2.4 | 0.9 | -3.1 |  |  |  |  |  |
| Cc1nn(C)c(C)c1S(=O)(=O)N1CCC(c2nc3ccccc3[nH]2)CC1 [MR-S1-18, 2-(1-((1,3,5-Trimethyl-1H-pyrazol-4-yl)sulfonyl)piperidin-4-yl)-1H-benzo[d]imidazole] | 11.7 | 36.4 | 43.9 | 83.4 | 92.6 | 0.2 | -1.8 | 0.2 | -0.4 | good antiproliferative activity |  |  |  |  |
| Cc1n[nH]c(C)c1S(=O)(=O)N[C@H](C)c1cccc2ccccc12 [MR-S1-14, (R)-3,5-Dimethyl-N-(1-(naphthalen-1-yl)ethyl)-1H-pyrazole-4-sulfonamide] | 27.6 | 32.9 | 68.7 | 98.9 | 9.4 | -2.4 | -4 | -0.9 | -3.1 | good antiproliferative activity; also recorded: most potent |  |  |  |  |
| CCOCCn1c(C2CCN(S(=O)(=O)c3c(C)n[nH]c3C)CC2)nc2ccccc21 [MR-S1-19, 2-(1-((3,5-Dimethyl-1H-pyrazol-4-yl)sulfonyl)piperidin-4-yl)-1-(2-ethoxyethyl)-1H-benzo[d]imidazole] | -5 | 2.2 | -1.3 | 18 | > 200 | -4.9 | -1.3 | -1.8 | -4 | impotent; also recorded: less anti-proliferative activity |  |  |  |  |
| Cc1n[nH]c(C)c1S(=O)(=O)NCCc1ccccc1 [MR-S1-3, 3,5-Dimethyl-N-phenethyl-1H-pyrazole-4-sulfonamide] | 12.7 | 24.5 | 31.8 | 74.8 | 16 | -0.9 | -2.4 | -1.3 | -1.3 | moderate anti-proliferative activity |  |  |  |  |
| Cc1n[nH]c(C)c1S(=O)(=O)NCCC1=CCCCC1 [MR-S1-1, N-(2-(Cyclohex-1-en-1-yl)ethyl)-3,5-dimethyl-1H-pyrazole-4-sulfonamide] | 18.6 | 34.5 | 54.2 | 64.2 | 1.7 | -0.9 | -2.2 | -0.4 | -1.8 | moderate anti-proliferative activity |  |  |  |  |
| CCCOc1ccc(CCNS(=O)(=O)c2c(C)n[nH]c2C)cc1OCCC [MR-S1-12, N-(3,4-Dipropoxyphenethyl)-3,5-dimethyl-1H-pyrazole-4-sulfonamide] | 35.9 | 94.9 | 100 | 99.3 | 3.3 | -2.2 | 0.7 | -2.7 | -0.9 | good antiproliferative activity; also recorded: potent |  |  |  |  |
| Cc1nn(C)c(C)c1S(=O)(=O)NCCc1ccccc1 [MR-S1-4, 1,3,5-Trimethyl-N-phenethyl-1H-pyrazole-4-sulfonamide] | 33 | 19.2 | 37.8 | 23.2 | > 200 | -2.9 | -2.2 | -0.9 | -1.8 | impotent; also recorded: less anti-proliferative activity |  |  |  |  |
| Cc1nn(C)c(C)c1S(=O)(=O)NCCc1cccc(Cl)c1 [MR-S1-8, N-(3-Chlorophenethyl)-1,3,5-trimethyl-1H-pyrazole-4-sulfonamide] | 25.1 | 28.4 | 34.6 | 47.4 | > 200 | 2.9 | -1.3 | 1.8 | 0.4 |  |  |  |  |  |
